{"source": "ChEMBL document CHEMBL1123412", "about": "“Thiopurine methyltransferase: structure-activity relationships for benzoic acid inhibitors and thiophenol substrates” (J Med Chem, 1986)", "proteins": {"B1": {"name": "Thiopurine S-methyltransferase (Homo sapiens), P51580 (protein)", "chain": "MDGTRTSLDIEEYSDTEVQKNQVLTLEEWQDKWVNGKTAFHQEQGHQLLKKHLDTFLKGKSGLRVFFPLCGKAVEMKWFADRGHSVVGVEISELGIQEFFTEQNLSYSEEPITEIPGTKVFKSSSGNISLYCCSIFDLPRTNIGKFDMIWDRGALVAINPGDRKCYADTMFSLLGKKFQYLLCVLSYDPTKHPGPPFYVPHAEIERLFGKICNIRCLEKVDAFEERHKSWGIDCLFEKLYLLTEK"}}, "assay_type_in_all_cases": "tissue-based", "key": {"[1]": {"substrate": "O=C(O)c1ccccc1S", "test": "(§1) Apparent binding constant for purified human kidney TPMT", "summary_of_the_method": "(§2)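 Enzyme purified >300-fold from human kidney (100000g supernatant, ammonium sulfate, DEAE-A25, Sephadex G-100). The thiophenol replaced 6-MP as methyl acceptor, with 25 μM [14C-methyl]AdoMet at pH 6.7 and 37 °C for 30 min. Stopped with borate pH 10, extracted, scintillation counted. Five or more concentrations near Km in triplicate, at least twice. Apparent Km by Wilkinson method, averaged.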"}, "[2]": {"substrate": "Nc1ccccc1S", "test": "as §1", "summary_of_the_method": "as §2"}, "[3]": {"substrate": "COc1ccccc1S", "test": "as §1", "summary_of_the_method": "as §2"}, "[4]": {"substrate": "Sc1ccc(Cl)cc1", "test": "as §1", "summary_of_the_method": "as §2"}, "[5]": {"substrate": "Sc1ccccc1", "test": "as §1", "summary_of_the_method": "as §2"}, "[6]": {"substrate": "Sc1ccccc1Br", "test": "as §1", "summary_of_the_method": "as §2"}, "[7]": {"substrate": "Sc1cccc(Cl)c1", "test": "as §1", "summary_of_the_method": "as §2"}, "[8]": {"substrate": "Sc1ccc(Br)cc1", "test": "as §1", "summary_of_the_method": "as §2"}, "[9]": {"substrate": "COc1cccc(S)c1", "test": "as §1", "summary_of_the_method": "as §2"}, "[10]": {"substrate": "Cc1ccc(S)cc1", "test": "as §1", "summary_of_the_method": "as §2"}, "[11]": {"substrate": "O=[N+]([O-])c1ccc(S)cc1", "test": "as §1", "summary_of_the_method": "as §2"}, "[12]": {"substrate": "CC(=O)Nc1ccc(S)cc1", "test": "as §1", "summary_of_the_method": "as §2"}, "[13]": {"substrate": "COc1ccc(S)cc1", "test": "as §1", "summary_of_the_method": "as §2"}, "[14]": {"substrate": "Fc1ccc(S)cc1", "test": "as §1", "summary_of_the_method": "as §2"}}}
{"protein": "B1", "values": [{"measurement": "Km", "setting": "[1]", "result": 7.8, "unit": "µM"}, {"measurement": "Km", "setting": "[2]", "result": 2.5, "unit": "µM"}, {"measurement": "Km", "setting": "[3]", "result": 2.6, "unit": "µM"}, {"measurement": "Km", "setting": "[4]", "result": 3.6, "unit": "µM"}, {"measurement": "Km", "setting": "[5]", "result": 3.9, "unit": "µM"}, {"measurement": "Km", "setting": "[6]", "result": 0.8, "unit": "µM"}, {"measurement": "Km", "setting": "[7]", "result": 2.4, "unit": "µM"}, {"measurement": "Km", "setting": "[8]", "result": 4.8, "unit": "µM"}, {"measurement": "Km", "setting": "[9]", "result": 2.1, "unit": "µM"}, {"measurement": "Km", "setting": "[10]", "result": 5.9, "unit": "µM"}, {"measurement": "Km", "setting": "[11]", "result": 6.5, "unit": "µM"}, {"measurement": "Km", "setting": "[12]", "result": 2.1, "unit": "µM"}, {"measurement": "Km", "setting": "[13]", "result": 3.2, "unit": "µM"}, {"measurement": "Km", "setting": "[14]", "result": 5.6, "unit": "µM"}]}
